This is a sample that favours compounds with a hit; in the whole collection about 3% have one here.
5HT1a ag – activates the human 5-HT1a serotonin receptor; P08908; CHO 5-HT1a Ga15 NFAT-bla reporter, FRET ratio; 0% basal, 100% maximal reference agonist; activation, % at 10 µM; hit rate 0.56% among 65,000; AID 567;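 active means activation above the screen-wide mean activation plus 3 SD, cut at about 19% in these data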;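 further: 0% = DMSO wells and 100% = 5-CT at EC100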
5-HT1A blocker – antagonists of human 5-HT1a serotonin receptor. inhibition, % at 10 µM. P08908. AID 612. hit rate 0.68% among 62,000. CHO 5-HT1a Ga15 NFAT-bla reporter, antagonist mode;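 active means inhibition above the mean of all tested compounds plus 3 SD, cut at about 43% in these data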;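 further: receptor stimulated by 5-CT agonist at 100 nM near EC80; beta-lactamase reporter measured by ratiometric fluorescence of a cleavable substrate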
HTR1E agonist – 5-HT1E (human) receptor agonism; P28566; activation, % at 6 µM; hit rate 0.69% among 65,000; AID 574; CHO 5-HT1E Ga15 NFAT-bla reporter, FRET; 0% DMSO wells, 100% control agonist wells;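 active means activation above a set limit, the screen-wide mean activation plus 3 SD, cut at about 8.5% in these data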;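 further: 100% = positive control agonist at 1 µM giving full maximal response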
Target sequence (P28566 whole entry, looked up): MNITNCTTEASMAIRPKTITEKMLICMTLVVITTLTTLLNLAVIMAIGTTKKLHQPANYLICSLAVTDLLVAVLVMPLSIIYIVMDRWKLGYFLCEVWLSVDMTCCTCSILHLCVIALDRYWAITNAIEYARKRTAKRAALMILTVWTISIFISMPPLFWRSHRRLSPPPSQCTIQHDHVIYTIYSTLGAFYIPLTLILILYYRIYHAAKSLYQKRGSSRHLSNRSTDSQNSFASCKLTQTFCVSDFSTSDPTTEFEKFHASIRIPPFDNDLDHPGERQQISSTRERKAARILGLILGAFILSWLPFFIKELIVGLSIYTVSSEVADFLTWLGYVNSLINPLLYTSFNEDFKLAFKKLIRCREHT
S1P3 agonist – S1P3 (human) receptor agonism. S1P3 NFAT-BLA reporter cells, FRET ratio; relative to 1 µM S1P, basal subtracted. Q99500. AID 373. activation, % at 4.5 µM. hit rate 0.1% among 60,000;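 active means activation above the screen-wide mean plus 3 SD, cut at about 4.5% in these data, passing the limit was not always enough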
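Assay system: stable CHO line with human S1P3, Gα16, NFAT-BLA reporter; Detection: FRET β-lactamase substrate fluorescence, excitation 405 nm, 460/535 nm emission ratio, background-subtracted; Read-out: percent activation versus median 1 µM S1P response, basal-subtracted, per plate; Incubation: cells plated overnight, compound 4 h 37 °C, substrate 2 h RT.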
5HT1E antag – blocks the human 5-HT1E serotonin receptor | P28566 | CHO 5-HT1E Ga15 NFAT-bla reporter, FRET, antagonist | inhibition, % at 6 µM | hit rate 0.99% among 65,000 | AID 571;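 active means inhibition above a set limit, the mean inhibition across every tested compound plus 3 SD, cut at about 29% in these data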;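 further: signal is the 460 over 535 nm emission ratio of beta-lactamase substrate; 0% = agonist plus DMSO wells and 100% = wells without agonist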
S1P1 ag pot – activates or potentiates agonism at human S1P1 receptor | activation, % at 9.5 µM | P21453 | hit rate 0.57% among 56,000 | S1P1 CRE-bla cells, forskolin, beta-lactamase FRET, potentiator mode; S1P1 agonist co-added at EC20, 2 nM; 100% = saturating reference agonist, 0% = basal;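 active means activation above a cutoff set at the mean activation of all tested compounds plus 3 SD, cut at about 54% in these data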;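 further: forskolin at 4 µM as EC80 and the EC20 agonist is SEW2871; 100% = SEW2871 at its EC100 plus forskolin at EC80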
The depositor's hits bear a star; x = no result shown.

SMILES | 5HT1a ag | 5-HT1A blocker | HTR1E agonist | S1P3 agonist | 5HT1E antag | S1P1 ag pot
Cc1cc(=O)oc2cc(OCC(O)CN3CCN(c4ccc(F)cc4)CC3)ccc12 (configuration not stated) | 0.5 | 16.6 | -0.6 | x | 3.2 | x
COC(=O)c1cc2ccsc2n1CC(=O)Nc1ccc(N(C)C)cc1 | -2.8 | 8.5 | -1.2 | -0.9 | -1.9 | 12.7
O=C(COC(=O)Cc1ccsc1)NC1CCCCCC1 | -1.5 | 0.1 | -1.2 | 0.3 | -1.0 | -13.3
CC(=O)OCC(=O)c1ccc2ccn(C(C)=O)c2c1 | -2.4 | 1.7 | 0.0 | -0.2 | -4.5 | 8.6
Cc1cc(C)cc(OCC(=O)Nc2cccc(-c3nnc(-c4ccco4)o3)c2)c1 | 19.6* | -12.2 | 0.3 | 0.5 | -8.5 | x
Cc1ccc(-n2c(=O)c(C#N)cc3c(=O)n4ccccc4nc32)cc1 | 30.0* | -25.2 | 7.8 | 4.2 | -5.9 | -11.4
COc1cccc(-n2c(C)nnc2SCC(=O)Nc2ccccc2N2CCOCC2)c1 | -2.7 | 7.4 | -1.3 | -0.7 | -2.0 | -13.7
NCCCCCc1nnc(SCC(=O)c2ccc(Cl)cc2)o1 | -4.2 | -0.2 | 0.9 | 0.2 | -2.9 | -10.0
CC(C)OC(=O)CCC1(C(=O)O)CCC(=O)NC1 (configuration not stated) | -1.6 | 8.2 | -0.6 | -0.1 | -1.0 | 10.2
Cc1nn(C)c(C)c1Sc1ccc(Br)cc1 | -3.0 | 20.2 | -1.4 | -1.6 | 4.5 | 19.2
Cc1nonc1NC(=O)OC1CCCCC1 | -1.3 | 1.5 | -0.9 | -0.5 | 13.8 | 3.8
CC1=C(C(N)=O)C(c2ccccn2)n2nc(SCc3ccccc3)nc2N1 (configuration not stated) | -2.1 | 5.5 | -2.5 | x | 6.0 | x
COCC(C)NC(=O)CCS(=O)(=O)c1nc(-c2ccc(OC)cc2)cc(C(F)(F)F)n1 (configuration not stated) | 4.3 | 38.9 | 0.1 | -1.0 | 8.2 | 16.2
Cc1ccc(S(=O)(=O)NCCCOC(=O)Nc2ccncc2)cc1 | 4.3 | 1.0 | 0.3 | -0.8 | -0.1 | -9.2
CCCc1cc(C(=O)Nc2sc(C)c(CC)c2C#N)no1 | -4.6 | -24.2 | -0.2 | -0.9 | -14.8 | 73.6*
O=C1NCCN1Cc1cccc(Cl)c1 | 28.3* | 4.9 | 0.2 | 0.2 | -3.3 | -1.2
CC(=O)Nc1ccc(S(=O)(=O)/N=C2\SCCN2S(=O)(=O)c2ccc(NC(C)=O)cc2)cc1 | 73.0* | -6.8 | 0.4 | 0.4 | -3.0 | -0.7
Cc1noc(C)c1COc1ccc(C(=O)OC(C)C(=O)Nc2ccc(N3CCOCC3)cc2)cc1 (configuration not stated) | -1.6 | 1.2 | 120.3* | 0.9 | -5.8 | 1.8
CCN(CC)C(=O)CSc1ccccc1N | 19.9* | -4.8 | -0.6 | -0.8 | -7.9 | x
Cn1c(C(=O)NCCC2=CCCCC2)cc2c(=O)n3ccccc3nc21 | 0.4 | -4.5 | 0.5 | 0.8 | 10.8 | -71.0
COc1ccc(-c2nc(-c3cccc(C)c3)no2)cc1OC | 0.1 | 6.2 | 0.7 | -0.1 | -0.5 | 108.5*
COC(=O)c1ccccc1NC(=O)CSc1nc(-c2ccco2)cc(C(F)(F)F)n1 | -1.8 | 27.9 | -1.3 | -2.0 | 50.1* | 7.5
CC(=O)N=c1c(C#N)cc2c(=O)n3cccc(C)c3nc2n1CC(C)C | 3.8 | -10.4 | 1.5 | -0.3 | 6.9 | -14.7
CCCCOc1ncnc2c1[nH]c1ccc(F)cc12 | -1.2 | -1.6 | 0.0 | -1.8 | 17.9 | 116.1*
COc1cc2[nH]c3c(N4CCN(c5ccccn5)CC4)ncnc3c2cc1OC | -0.2 | -5.2 | -0.1 | -0.9 | 24.4 | -18.9
Cc1cc(C(=O)CSc2nnnn2C)c(C)n1-c1cccc(F)c1 | -1.0 | -12.9 | -0.1 | 2.8 | -2.5 | 93.3*
O=C(OC(C(=O)NC1CCCC1)c1ccccc1F)c1ccco1 (configuration not stated) | 156.3* | 11.6 | 0.1 | 0.2 | -5.8 | -16.0

High-throughput results (PubChem)
